Assay results taken from publication PMC3566476 (Neuropharmacology, 2010).
Read-outs that look alike come from different tables or passages of the source.

What was measured:
[1] = test system: chronic constriction injury (CCI) of the sciatic nerve; assay: CCI neuropathic pain model, mechanical sensitization; type: in vivo, mouse
α2β3γ2 GABAA receptor = α2β3γ2 GABAA receptor (Homo sapiens, UniProt P18507+P47869); assay: [3H]flumazenil competition binding, L cells α2β3γ2; conditions: recombinant receptors, α2 versus α1
[2] = Pharmacokinetics of HZ166 in the brain; type: in vivo, mouse; conditions: 48 mg / kg i.p.
α1β3γ2 GABAA receptor = assay: [3H]flumazenil competition binding, L cells α1β3γ2; conditions: L cells α1β3γ2, [3H]flumazenil
Procedure, shortened: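 L(-tk) cells stably expressing α1β3γ2 were grown in DMEM/10% FBS and induced with 1 μM dexamethasone (final), then harvested 3–4 days later. Cells were sonicated in 10 mM Tris-HCl pH 7.4, 100 mM KCl with protease inhibitors; the 100,000 g pellet was used. About 200 μg protein was incubated with increasing test compound and 1.2 nM [3H]flumazenil for 90 min on ice, then filtered. Nonspecific binding: 10 μM clonazepam. 4–5 independent runs.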

[3] = test system: zymosan A induced inflammatory hyperalgesia; assay: Zymosan A model of inflammatory pain, mechanical sensitization; type: in vivo, mouse; conditions: 48 hours after zymosan A, 16 mg / kg i.p., 3 hours, n = 6
Procedure, shortened: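 Zymosan A (0.06 mg in 20 μl 0.9% NaCl) was injected s.c. into the left plantar hindpaw of male mice. After 48 h, test compound 16 mg/kg or vehicle was given i.p. Dynamic von Frey withdrawal thresholds were monitored for 3 h (4–5 readings averaged). AUC used the day-2 pre-drug baseline subtracted. n = 6/group; unpaired t-test.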

[4] = test system: chronic constriction injury (CCI) of the sciatic nerve; assay: Tolerance development in the CCI model; type: in vivo, mouse; conditions: 16 mg / kg i.p. once daily for 9 days, CCI mice, versus chronic vehicle
Procedure, shortened: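 Starting day 7 after left sciatic CCI, mice got test compound 16 mg/kg or vehicle i.p. once daily for 9 days. On day 10, each group was split to receive acute vehicle or 16 mg/kg i.p. Dynamic von Frey thresholds were followed for 3 h (4–5 readings averaged). %MPE was taken after 3, 5 and 10 days of treatment. n = 6/group.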

motor coordination = conditions: mouse, in vivo, ip
[5] = target: native GABAA receptors in membranes derived from spinal cord; assay: [3H]flumazenil competition binding, spinal cord membranes; conditions: mouse spinal cord membranes, 1.2 nM [3H]flumazenil, mean ± SD of 3
Procedure, shortened: (§1)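 Brain or spinal cord from male C57BL/6 mice (25–30 g) was homogenized in 10 mM Tris pH 7.4, 150 mM NaCl with protease inhibitors. Spins at 1000 g then 20,000 g (4°C); the pellet was washed in 10 mM Tris-HCl pH 7.4, 100 mM KCl. About 50 μg protein was incubated with increasing test compound and 1.2 nM [3H]flumazenil, 90 min on ice, then filtered. Nonspecific binding: 10 μM clonazepam. Scintillation counting; 3 independent runs.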

[6] = target: native GABAA receptors in membranes prepared from brain; assay: [3H]flumazenil competition binding, brain membranes; conditions: mouse brain membranes, 1.2 nM [3H]flumazenil, mean ± SD of 3
Procedure, shortened: as §1

[7] = test system: chronic constriction injury (CCI) of the sciatic nerve; assay: CCI neuropathic pain model, heat hyperalgesia; type: in vivo, mouse
Procedure, shortened: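 Male mice (7–12 weeks) had left sciatic nerve CCI under 2% isoflurane, with three loose chromic gut ligatures. On day 7, test compound 16 mg/kg or vehicle was given i.p. Radiant-heat paw withdrawal latency (plantar test) was taken for 3 h, with 4–5 readings averaged per time point and ipsi/contralateral paws tested alternately. AUC used the pre-drug baseline subtracted. n = 6/group; unpaired t-test.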

locomotor activity = assay: Locomotor activity; type: in vivo, mouse
Procedure, shortened: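 Male mice (7–12 weeks) were tested in the light phase. Sixty min after i.p. test compound (16, 48, 100, 160 mg/kg) or vehicle, each mouse was placed in a 20-cm circular enclosure with 4 photocells. Total photocell interruptions were counted over 1 h. n = 10/group; one-way ANOVA with Scheffe post hoc test.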

sedation [8] = conditions: at anxiolytic doses; ref Fischer et al., 2010; cited from earlier work
[9] = test system: rat neuropathic pain model; conditions: ref Knabl et al., 2008, cited from earlier work; for Analgesic effect during repeated administration (tolerance): once per day for nine days
sedation [10] = conditions: clinical development stopped; ref Atack et al., 2010; cited from earlier work
[11] = CCI mice day 7, i.p., mechanical sensitization, Hill fit
[12] = i.p., 60 min recording starting 60 min after injection

**Q.** For `CCOC(=O)c1ncn2c1CN(C)C(=O)c1cc(F)ccc1-2` [Flumazenil, flumazenil, reference compound], which “Effect of flumazenil on the antihyperalgesic effect of HZ166” value ([1]; flumazenil 10 mg / kg i.p., HZ166 16 mg / kg) is on record?
**A.** almost completely reversed

**Q.** Which “Affinity to α2-GABAA receptors higher than that to α1-GABAA receptors” value (α2β3γ2 GABAA receptor) does the source give for `C#Cc1ccc2c(c1)C(c1ccccn1)=NCc1c(C(=O)OCC)ncn1-2` [HZ166] here?
**A.** about 40%

**Q.** And the tmax in brain ([2]; CCI operated mice)?
**A.** ≤ 30 min

**Q.** What about the “estimated α half-life (brain)” value ([2]; initial elimination phase) of the same molecule?
**A.** 23.4 min

**Q.** And the “estimated apparent terminal half-life (brain)” value ([2]; β-phase)?
**A.** 396 min

**Q.** And the “AUC of mechanical PWT” value [3]?
**A.** 1.55 ± 0.21 g·h

**Q.** And the “Tolerance development (analgesic activity after chronic treatment)” value [4]?
**A.** no loss of antihyperalgesic activity

**Q.** What about the “Doses that did not interfere with rotarod performance” value (motor coordination) of the same molecule?
**A.** ≤ 160 mg/kg

**Q.** What about the ED50 antihyperalgesia ([1]; CCI mice day 7, i.p., mechanical sensitization, %MPE at 1 h, Hill fit) of the same molecule?
**A.** 5.3 ± 1.8 mg/kg

**Q.** And the “Emax (maximum antihyperalgesic effect, %MPE)” value [1, 11]?
**A.** 66 ± 5%

**Q.** What about the “Time of maximum effect on ipsilateral PWT after injection” value ([1]; CCI mice, i.p.) of the same molecule?
**A.** about 1 h

**Q.** And the “Doses with statistically significant antihyperalgesic effects” value ([1]; CCI mice, i.p., %MPE at 1 h)?
**A.** ≥ 5 mg/kg

**Q.** And the “PWTs of the contralateral paw” value ([1]; CCI mice, i.p., uninjured paw)?
**A.** not affected

**Q.** What about the Ki [5] of the same molecule?
**A.** 189 ± 10 nM

**Q.** What about the Ki [6] of the same molecule?
**A.** 282 ± 6 nM

**Q.** What about the “AUC of PWL, injured paw” value ([7]; CCI mice day 7, 16 mg / kg i.p., 3 hours, n = 6) of the same molecule?
**A.** 4.33 ± 1.95 s·h

**Q.** And the “estimated ED50 sedation” value (locomotor activity; estimated from locomotor activity, Fig. 6)?
**A.** 97 mg/kg

**Q.** What about the “Motor activity at 16 and 48 mg / kg” value (locomotor activity; [12]) of the same molecule?
**A.** did not significantly impair motor activity

**Q.** What about the “Motor activity at 100 and 160 mg / kg” value (locomotor activity; [12]) of the same molecule?
**A.** Significant reduction of activity

**Q.** What about the Sedation in primates (sedation [8]) of the same molecule?
**A.** does not cause sedation

**Q.** What does the source list for `Cn1ncnc1COc1nn2c(-c3cc(F)ccc3F)nnc2cc1C(C)(C)C` [L-838,417]?
**A.** Analgesic effect during repeated administration (tolerance) [9]: did not decline; Antihyperalgesic activity in rat neuropathic pain model [9]: good antihyperalgesic activity

**Q.** What does the source list for `NCC1(CC(=O)O)CCCCC1` [gabapentin, reference compound]?
**A.** Dose causing significant impairment of motor performance in the rotarod test (motor coordination; male): 90 mg/kg; Doses that did not interfere with rotarod performance (motor coordination; male): ≤ 30 mg/kg; Emax (maximum antihyperalgesic effect, %MPE) [1, 11]: 84 ± 1.4%; ED50 ([1]; Mus musculus, ip, read-out: ED50 antihyperalgesia): 6.2 ± 0.4 mg/kg; Doses with significant reduction in locomotor activity (locomotor activity; [12]): ≥ 30 mg/kg

**Q.** For `CN1CC[C@]23c4c5ccc(O)c4O[C@H]2[C@@H](O)C=C[C@H]3[C@H]1C5` [morphine], which “Analgesic effect during repeated administration (tolerance)” value [9] is on record?
**A.** complete tolerance developed

**Q.** Which Sedation in humans (sedation [10]) does the source give for MRK409 here?
**A.** sedative effects in man
